What all share (assay type): cell-based
In one assay the test system is HeLa. Briefly: MTT antiproliferative assay, cervical HeLa cells. The settings on record: Homo sapiens, 72 h, read-out: IC50 values, HeLa. The method, boiled down:
(§1)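 ATCC-sourced cancer cells were seeded in RPMI 1640 at 20 000 cells/mL and left 24 h to adhere. Serial dilutions of test compound ([…], in DMSO) were added, then incubated 72 h. MTT (5 mg/mL in PBS) was added for 4 h. Medium was removed, formazan dissolved in DMSO and read at 570 nm. IC50 came from linear regression of the dose–response curve; three runs, mean ± SD.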
(In general: Tetrazolium assays rely on reduction of a dye to a coloured formazan, in cell work by metabolically active cells.)

For another assay, the system named is RKOP 27. Briefly: MTT antiproliferative assay, colon RKOP 27 cells. The settings on record: RKOp27, 72 h, read-out: IC50 values, RKOP 27. A digest of the protocol:
as §1

For a further assay, the system named is U937. Briefly: MTT antiproliferative assay, leukemia U937 cells. The settings on record: Homo sapiens, U-937, 72 h, read-out: IC50 values, U937. A digest of the protocol: as §1
For the next assay, the system named is SKMEL-28. Briefly: MTT antiproliferative assay, melanoma SKMEL-28 cells. The note with it: read-out: IC50 values, SKMEL-28. The method, boiled down:
as §1

The subject of the next assay is NCIH 460. In words: MTT antiproliferative assay, large-cell lung NCIH 460 cells. The note with it: Homo sapiens, NCI-H460, 72 h, read-out: IC50 values, N CIH 460. The method, boiled down:
as §1

Read-outs that look alike come from different tables or passages of the source.

Broadly, the IC50 is the concentration that inhibits the measured activity by half. For the compound `N#Cc1c(-c2cccs2)cc(-c2cccc3ccccc23)nc1NN` [11b, 2-Hydrazinyl-6-(naphthalen-1-yl)-4-(thiophen-2-yl)nicotinonitrile], the half-inhibitory concentration (IC50) with HeLa turned out to be 1260 ± 227 nM; in the assay with RKOP 27 it was 846 ± 96 nM; in the assay on U937, 1590 ± 215 nM; in the assay with SKMEL-28 (Homo sapiens, SK-MEL-28, 72 h), 1300 ± 106 nM; in the assay on NCIH 460 it was 478 ± 96 nM.
Consider `N#Cc1c(-c2cccs2)cc(-c2cccc3ccccc23)[nH]c1=S` [7b, 6-(Naphthalen-1-yl)-4-(thiophen-2-yl)-2-thioxo-1,2-dihydropyridine-3-carbonitrile], for which the half-inhibitory concentration (IC50) in the assay on HeLa was 1370 ± 213 nM; in the assay with RKOP 27 it was 697 ± 72 nM; with U937, 1570 ± 321 nM; in the assay on SKMEL-28 (Homo sapiens, SK-MEL-28, 72 h) it was 1130 ± 137 nM; in the assay with NCIH 460, 638 ± 138 nM.
As for `N#Cc1c(-c2cccs2)cc(-c2cccc3ccccc23)nc1Cl` [6b, 2-Chloro-6-(naphthalen-1-yl)-4-(thiophen-2-yl)nicotinonitrile], the concentration for half-maximal inhibition (IC50) in the assay on HeLa amounted to 795 ± 96 nM; with RKOP 27 it was 695 ± 56 nM; with U937 it was 2550 ± 374 nM; in the assay on SKMEL-28 (Homo sapiens, SK-MEL-28, 72 h), 1370 ± 215 nM; with NCIH 460 it was 728 ± 88 nM.
aldelseukin [reference compound]: the IC50 in the assay on SKMEL-28 (MTT, 72 h, mean ± SD, three runs) was 3450 ± 64 nM.
For `N#Cc1c(-c2cccs2)cc(-c2cccc3ccccc23)nc1NNC(=O)Cc1ccccc1` [14b, N′-(3-Cyano-6-(naphthalen-1-yl)-4-(thiophen-2-yl)pyridin-2-yl)-2-phenylacetohydrazide], the IC50 with HeLa is 1390 ± 110 nM; with RKOP 27 it was 869 ± 87 nM; in the assay with U937, 976 ± 125 nM; in the assay on SKMEL-28 (Homo sapiens, SK-MEL-28, 72 h), 1360 ± 98 nM; with NCIH 460, 789 ± 69 nM.
The like results for `CCCCCCCCN(c1nc(-c2cccc3ccccc23)cc(-c2cccs2)c1C#N)c1nc(-c2cccc3ccccc23)cc(-c2cccs2)c1C#N` [8b, 2,2′-(Octylazanediyl)bis(6-(naphthalen-1-yl)-4-(thiophen-2-yl)nicotinonitrile)] were, in that order, 1040 ± 326 nM, 486 ± 49 nM, 1370 ± 284 nM, 1260 ± 168 nM and 468 ± 69 nM.
Consider `N#Cc1c(-c2cccs2)cc(-c2cccc3ccccc23)n(C(=S)Nc2ccccc2)c1=O` [5b, 3-Cyano-6-(naphthalen-1-yl)-2-oxo-N-phenyl-4-(thiophen-2-yl)pyridine-1(2H)-carbothioamide], for which the concentration for half-maximal inhibition (IC50) is 277 ± 55 nM with HeLa; 56 ± 3.2 nM in the assay on RKOP 27; 980 ± 55 nM in the assay with U937; 755 ± 18 nM in the assay with SKMEL-28 (Homo sapiens, SK-MEL-28, 72 h); 32 ± 5.5 nM in the assay on NCIH 460.
For `N#Cc1c(-c2cccs2)cc(-c2cccc3ccccc23)nc1NCCN` [10b, 2-((2-Aminoethyl)amino)-6-(naphthalen-1-yl)-4-(thiophen-2-yl)nicotinonitrile], in that order: 211 ± 69 nM, 46 ± 2.6 nM, 642 ± 69 nM, 669 ± 26 nM and 46 ± 6.9 nM.
The like results for `N#Cc1c(-c2ccc(Cl)cc2)cc(-c2cccc3ccccc23)nc1NCCN` [10a, 2-((2-Aminoethyl)amino)-4-(4-chlorophenyl)-6-(naphthalen-1-yl)nicotinonitrile] were, in that order, 1160 ± 206 nM, 596 ± 59 nM, 1810 ± 369 nM, 1790 ± 236 nM and 896 ± 78 nM.
Regarding `CCCCCOC(=O)Nc1nc(=O)n([C@@H]2O[C@H](C)[C@@H](O)[C@H]2O)cc1F` [capecitabine, reference compound], the IC50 in the assay on RKOP 27 turned out to be 4330 ± 64 nM.
For the compound `N#Cc1c(-c2ccc(Cl)cc2)cc(-c2cccc3ccccc23)[nH]c1=S` [7a, 4-(4-Chlorophenyl)-6-(naphthalen-1-yl)-2-thioxo-1,2-dihydropyridine-3-carbonitrile], the concentration for half-maximal inhibition (IC50) turned out to be 1020 ± 136 nM with HeLa; 596 ± 96 nM in the assay with RKOP 27; 1630 ± 298 nM in the assay on U937; 1240 ± 196 nM with SKMEL-28 (Homo sapiens, SK-MEL-28, 72 h); 764 ± 102 nM in the assay with NCIH 460.
Take `Cc1cc(=O)[nH]n1-c1nc(-c2cccc3ccccc23)cc(-c2cccs2)c1C#N` [13b, 2-(5-Methyl-3-oxo-2,3-dihydro-1H-pyrazol-1-yl)-6-(naphthalen-1-yl)-4-(thiophen-2-yl)nicotinonitrile]: the IC50 in the assay on HeLa is 1360 ± 139 nM; in the assay on RKOP 27, 698 ± 79 nM; in the assay with U937, 1760 ± 68 nM; in the assay on SKMEL-28 (Homo sapiens, SK-MEL-28, 72 h) it was 1360 ± 182 nM; in the assay on NCIH 460, 869 ± 76 nM.
As to `N#Cc1c(-c2ccc(Cl)cc2)cc(-c2cccc3ccccc23)[nH]c1=O` [4a, 4-(4-Chlorophenyl)-6-(naphthalen-1-yl)-2-oxo-1,2-dihydropyridine-3-carbonitrile], the half-maximal inhibitory concentration (IC50) with HeLa was determined as 250 ± 19 nM; in the assay on RKOP 27 it was 30 ± 1.5 nM; with U937 it was 766 ± 19 nM; in the assay on SKMEL-28 (Homo sapiens, SK-MEL-28, 72 h) it was 590 ± 15 nM; in the assay with NCIH 460, 66 ± 9 nM.
As to `N#Cc1c(-c2ccc(Cl)cc2)cc(-c2cccc3ccccc23)n(C(=S)Nc2ccccc2)c1=O` [5a, 4-(4-Chlorophenyl)-3-cyano-6-(naphthalen-1-yl)-2-oxo-N-phenylpyridine-1(2H)-carbothioamide], the 50% inhibitory concentration (IC50) in the assay with HeLa came out at 973 ± 185 nM; with RKOP 27, 635 ± 45.8 nM; in the assay on U937 it was 1530 ± 255 nM; in the assay with SKMEL-28 (Homo sapiens, SK-MEL-28, 72 h), 1160 ± 318 nM; in the assay on NCIH 460, 518 ± 56.6 nM.
Regarding `CCCCCCCCN(c1nc(-c2cccc3ccccc23)cc(-c2ccc(Cl)cc2)c1C#N)c1nc(-c2cccc3ccccc23)cc(-c2ccc(Cl)cc2)c1C#N` [8a, 2,2′-(Octylazanediyl)bis(4-(4-chlorophenyl)-6-(naphthalen-1-yl)nicotinonitrile)], the IC50 with HeLa was 229 ± 74 nM; with RKOP 27 it was 40 ± 2.1 nM; in the assay with U937, 544 ± 74 nM; in the assay on SKMEL-28 (Homo sapiens, SK-MEL-28, 72 h) it was 774 ± 21 nM; in the assay with NCIH 460, 48 ± 7.4 nM.
Take `Nc1ccn([C@@H]2O[C@H](CO)[C@@H](O)C2(F)F)c(=O)n1` [gemcitabine, reference compound]: the 50% inhibitory concentration (IC50) in the assay with NCIH 460 was determined as 2130 ± 50 nM.
Take `N#Cc1c(-c2cccs2)cc(-c2cccc3ccccc23)[nH]c1=O` [4b, 6-(Naphthalen-1-yl)-2-oxo-4-(thiophen-2-yl)-1,2-dihydropyridine-3-carbonitrile]: the 50% inhibitory concentration (IC50) amounted to 246 ± 69 nM in the assay on HeLa; 39 ± 9.8 nM in the assay with RKOP 27; 836 ± 69 nM in the assay on U937; 669 ± 9.8 nM in the assay with SKMEL-28 (Homo sapiens, SK-MEL-28, 72 h); 58 ± 6.9 nM with NCIH 460.
On to `Cc1nnc2c(C#N)c(-c3cccs3)cc(-c3cccc4ccccc34)n12` [12b, 3-Methyl-5-(naphthalen-1-yl)-7-(thiophen-2-yl)-[1,2,4]triazolo[4,3-a]pyridine-8-carbonitrile], for which the IC50 with HeLa is 1440 ± 108 nM; in the assay with RKOP 27, 869 ± 87 nM; in the assay with U937, 1470 ± 151 nM; with SKMEL-28 (Homo sapiens, SK-MEL-28, 72 h), 1370 ± 389 nM; in the assay with NCIH 460 it was 648 ± 76 nM.
For `Cc1cc(=O)[nH]n1-c1nc(-c2cccc3ccccc23)cc(-c2ccc(Cl)cc2)c1C#N` [13a, 4-(4-Chlorophenyl)-2-(5-methyl-3-oxo-2,3-dihydro-1H-pyrazol-1-yl)-6-(naphthalen-1-yl)nicotinonitrile], the concentration for half-maximal inhibition (IC50) in the assay with HeLa came to 1270 ± 103 nM; with RKOP 27, 879 ± 68 nM; with U937, 1690 ± 89 nM; in the assay on SKMEL-28 (Homo sapiens, SK-MEL-28, 72 h), 1500 ± 218 nM; in the assay with NCIH 460 it was 765 ± 89 nM.
Consider `N#Cc1c(-c2ccc(Cl)cc2)cc(-c2cccc3ccccc23)nc1Cl` [6a, 2-Chloro-4-(4-chlorophenyl)-6-(naphthalen-1-yl)nicotinonitrile], for which the IC50 with HeLa was determined as 896 ± 115 nM; in the assay with RKOP 27 it was 512 ± 32 nM; in the assay with U937 it was 1340 ± 174 nM; in the assay on SKMEL-28 (Homo sapiens, SK-MEL-28, 72 h) it was 1850 ± 321 nM; with NCIH 460, 689 ± 98 nM.
Regarding `Cc1nnc2c(C#N)c(-c3ccc(Cl)cc3)cc(-c3cccc4ccccc34)n12` [12a, 7-(4-Chlorophenyl)-3-methyl-5-(naphthalen-1-yl)-[1,2,4]triazolo[4,3-a]pyridine-8-carbonitrile], the half-inhibitory concentration (IC50) in the assay on HeLa came to 185 ± 51 nM; in the assay with RKOP 27, 48 ± 4.1 nM; in the assay on U937, 581 ± 51 nM; in the assay with SKMEL-28 (Homo sapiens, SK-MEL-28, 72 h), 510 ± 41 nM; in the assay with NCIH 460 it was 33 ± 5.1 nM.
As to `N#Cc1c(-c2ccc(Cl)cc2)cc(-c2cccc3ccccc23)nc1NN` [11a, 4-(4-Chlorophenyl)-2-hydrazinyl-6-(naphthalen-1-yl)nicotinonitrile], the concentration for half-maximal inhibition (IC50) is 255 ± 72 nM in the assay with HeLa; 55 ± 3.6 nM in the assay on RKOP 27; 458 ± 72 nM in the assay on U937; 572 ± 36 nM in the assay with SKMEL-28 (Homo sapiens, SK-MEL-28, 72 h); 44 ± 7.2 nM with NCIH 460.
Consider `COc1cccc2c1C(=O)c1c(O)c3c(c(O)c1C2=O)C[C@@](O)(C(=O)CO)C[C@@H]3O[C@H]1C[C@H](N)[C@H](O)[C@H](C)O1` [doxorubicin, reference compound], for which, in the assay on U937, the half-maximal inhibitory concentration (IC50) was 4450 ± 50 nM.

These data come from PMC7970580 (ACS Omega, 2021).
